# Screens as filed in PubChem.
# TRPC6 act = mouse TRPC6 channel activators, primary screen, cell-based, HEK293, membrane potential dye | HEK293-TRPC6 membrane potential dye fluorescence; active compounds read high | B-score at 10 µM | 310,000 compounds, 0.13% hits | AID 2550, 2010;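 active = B-score of the integrated fluorescence ratio above library mean plus 3 SD, and starting fluorescence ratio within library mean plus 5 SD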;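 note: higher score means more depolarization so channel activation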
# Target sequence (Q61143 whole entry, looked up): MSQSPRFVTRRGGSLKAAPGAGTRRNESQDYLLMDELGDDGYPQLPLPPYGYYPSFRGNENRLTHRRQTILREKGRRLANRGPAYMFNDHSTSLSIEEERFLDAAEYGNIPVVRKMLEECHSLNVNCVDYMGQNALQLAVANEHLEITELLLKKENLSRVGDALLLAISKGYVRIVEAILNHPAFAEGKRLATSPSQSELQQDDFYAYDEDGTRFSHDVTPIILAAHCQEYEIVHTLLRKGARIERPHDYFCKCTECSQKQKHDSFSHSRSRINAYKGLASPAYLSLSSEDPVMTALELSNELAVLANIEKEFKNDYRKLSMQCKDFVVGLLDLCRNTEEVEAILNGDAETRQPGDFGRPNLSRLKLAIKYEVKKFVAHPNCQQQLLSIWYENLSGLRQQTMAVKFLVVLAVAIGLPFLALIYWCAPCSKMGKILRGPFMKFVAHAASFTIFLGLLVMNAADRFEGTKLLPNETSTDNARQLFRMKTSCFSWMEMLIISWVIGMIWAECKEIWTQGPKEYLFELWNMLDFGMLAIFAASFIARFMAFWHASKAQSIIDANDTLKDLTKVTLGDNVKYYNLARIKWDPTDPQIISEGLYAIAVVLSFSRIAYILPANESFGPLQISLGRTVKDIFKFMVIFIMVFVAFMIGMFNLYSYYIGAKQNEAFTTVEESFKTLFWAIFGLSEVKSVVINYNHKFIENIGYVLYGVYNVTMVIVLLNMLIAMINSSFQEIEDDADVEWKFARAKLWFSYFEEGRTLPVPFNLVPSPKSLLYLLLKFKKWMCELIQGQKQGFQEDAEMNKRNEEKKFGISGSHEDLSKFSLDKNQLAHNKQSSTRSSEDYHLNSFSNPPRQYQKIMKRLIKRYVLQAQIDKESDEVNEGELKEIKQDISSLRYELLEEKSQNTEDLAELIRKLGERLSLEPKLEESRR
# TRPC4 block = inhibitors of mouse TRPC4 channel, primary screen, Fluo4 calcium, HEK293 TRPC4beta/mu-opioid cells | DAMGO-evoked Fluo4 calcium flux; active compounds read low | B-score at 10 µM | 300,000 compounds, 0.39% hits | AID 2247, 2010;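 active = B-score over 3 SD under the library average, no early fluorescence shift, positive overall ratio signal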
#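 Material: HEK293 cells with stable TRPC4beta plus mu-opioid receptor expression; probe or stimulus: DAMGO in two steps, submaximal then maximal; technique: Fluo4 calcium fluorescence by kinetic imaging, 5 s 1 Hz baseline; measure: integrated fluorescence ratio relative to baseline, converted to per-well B score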
# TRPC4 PAM = positive allosteric modulators of TRPC4, primary screen, cell-based, mouse TRPC4beta, HEK293 mu-opioid, Fluo-4 calcium | DAMGO EC20, Fluo-4 Ca2+ flux; active compounds read high | B-score at 10 µM | 310,000 compounds, 0.42% hits | AID 2227, 2009;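 active = B-score of calcium response area above 5 SD of library B-scores, with initial fluorescence ratio within 5 SD of library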;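 note: B-score of integrated fluorescence ratio over time as area under calcium response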
# TRPC4 act = activators of mouse TRPC4 channel, primary screen, Fluo4 calcium, HEK293 TRPC4beta/mu-opioid cells; Short transient receptor potential channel 4 (Mus musculus), Q9QUQ5; Fluo4 calcium fluorescence; active compounds read high; B-score at 10 µM; 310,000 compounds, 0.49% hits; AID 2237, 2010;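 active = B-score above 5 SD of library B-scores, and initial fluorescence ratio not above library mean plus 5 SD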;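 note: positive B-score marks a calcium rise read as TRPC4 activation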
#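 Incubation: 45 min room-temperature Fluo4 loading, 110 s read / System: HEK293 cells stably co-expressing mouse TRPC4beta and mu-opioid receptor / Signal: Fluo4 fluorescence, kinetic / Control set: buffer (low) and maximal DAMGO (high) / Measure: integrated baseline-normalised fluorescence ratio, converted to per-well B score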
# TRPC6 inhibitor = mouse TRPC6 channel inhibitors, primary screen, cell-based, HEK293, membrane potential dye; ACh-evoked depolarization; active compounds read low; B-score at 10 µM; 310,000 compounds, 1.1% hits;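 active = B-score under library mean minus 3 SD, initial fluorescence not abnormally high, positive integrated signal ratio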;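 note: B-score derived from integrated fluorescence ratio over the kinetic read; more negative B-score means stronger inhibition of depolarization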
# TRPC4 sel inh 2 = second check of whether TRPC6 inhibitors also affect mouse TRPC4. shares compounds with TRPC6 inhibitor. HEK293 TRPC4/MOR, membrane potential dye fluorescence; channel activated by saturating DAMGO dose. inhibition, % at 10 µM. 920 compounds, 42% hits;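 active = compounds whose fluorescence signal differed from control wells by over 3 SD, either direction, in both duplicate plates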
# TRPC4 spec = mouse TRPC4 modulation by TRPC6 hits, confirmation, selectivity assay for TRPC6 inhibitor project, cell-based, HEK293 TRPC4/mu-opioid, membrane potential dye. shares compounds with TRPC6 inhibitor. membrane potential fluorescence. activity change, negative = inhibition, % at 10 µM. 920 compounds, 61% hits;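 active = rise or fall in signal beyond 3 SD of buffer-only wells in both replicate plates, either sign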;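 note: integrated kinetic ratio of fluorescence range over baseline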
# HEK293 MPD ctr 2-1 = nonspecific membrane potential effects, parental HEK293, confirmation, counter-screen for TRPC6 inhibitor project, cell-based, second counter screen; shares compounds with TRPC6 inhibitor; parental HEK293 membrane potential dye fluorescence; maximal acetylcholine challenge after compound addition; signal change vs control, % at 10 µM; 920 compounds, 31% hits;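 active = membrane potential signal moving either way by over 3 SD of the maximum-effect control, in both duplicate plates, meaning non-specific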
# HEK293 MPD ctr-1 = membrane potential modulation in parental HEK293, confirmation, counter-screen for TRPC6 inhibitor project, cell-based. parental HEK293 membrane potential dye fluorescence. shares compounds with TRPC6 inhibitor. membrane potential signal change, % at 10 µM. 920 compounds, 60% hits;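 active = membrane potential signal shifting up or down by more than 3 SD of buffer-only wells, on both duplicate plates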
# HEK293 MPD ctr-2 = parental HEK293 membrane potential modulation, confirmation, counter-screen for TRPC6 modulator project, cell-based; AID 488924, 2010; shares compounds with TRPC6 inhibitor; membrane potential dye fluorescence; membrane potential signal change, % at 10 µM; 2,400 compounds, 51% hits;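 active = membrane potential signal moves up or down beyond 5 SD from buffer-only wells, on both duplicate plates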
# HEK293 MPD ctr 2-2 = parental HEK293 nonspecific activity of TRPC6 modulators, second screen. 2,400 compounds, 14% hits. AID 488926. shares compounds with TRPC6 inhibitor. membrane potential dye fluorescence; after compound, maximal acetylcholine stimulation. inhibition, % at 10 µM;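 active = membrane potential signal drops by more than 5 SD from the mean control signal, in both duplicate plates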;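 note: plate controls were acetylcholine ECmax control wells for no effect and buffer only wells for full effect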
# TRPC4/MOR mod = TRPC4 modulation by TRPC6 hit compounds, confirmation, selectivity assay for TRPC6 modulator project, cell-based, HEK293 TRPC4/mu-opioid, membrane potential dye, mouse; shares compounds with TRPC6 inhibitor; 2,400 compounds, 69% hits; membrane potential fluorescence; percent change from control (negative = decrease, positive = increase), % at 10 µM;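 active = membrane potential signal moved up or down beyond 5 SD of buffer control wells, in both duplicate plates, actives on both sides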;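 note: plate controls were assay buffer wells for no effect and DAMGO maximal-effect wells for full effect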
# TRPC4/MOR inh 2 = mouse TRPC4 off-target activity of TRPC6 modulators, second screen; inhibition, % at 10 µM; 2,400 compounds, 55% hits; HEK293 TRPC4/mu-opioid, membrane potential dye fluorescence; stimulated with maximal-effect DAMGO; shares compounds with TRPC6 inhibitor;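 active = drop in membrane potential signal beyond 5 SD of the control wells in both duplicate plates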;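 note: TRPC4 counter screen for TRPC6 hits run under conditions tuned for TRPC6 not TRPC4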
# TRPC6 inh conf = mouse TRPC6 channel inhibitors, confirmation, HEK293 cells, membrane potential dye, duplicate. shares compounds with TRPC6 inhibitor. ACh-evoked depolarization. inhibition, % at 10 µM. 3,300 compounds, 43% hits;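 active = fluorescence ratio falls more than 5 SD below the full-stimulation control mean, in both duplicate runs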;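 note: integrated fluorescence ratio of peak minus minimum over baseline after agonist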
# TRPC6 act conf = mouse TRPC6 channel activators, confirmation, HEK293 cells, membrane potential dye, duplicate | shares compounds with TRPC6 inhibitor | HEK293-TRPC6 membrane potential dye fluorescence, FDSS | activation, % at 10 µM | 2,800 compounds, 11% hits | AID 488961, 2010;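 active = ratio signal rise beyond 5 SD above unstimulated control wells' mean, seen in both duplicate runs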;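 note: plate controls were buffer EC0 wells for no effect and acetylcholine ECmax response for full effect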
# Active calls of the source: *; i = inactive; nt = not tested or not shown. Rows were chosen to be rich in hits. Some 2.3% of all compounds tested hit in one or more screens of this group.
SMILES,TRPC6 act,TRPC4 block,TRPC4 PAM,TRPC4 act,TRPC6 inhibitor,HEK293 MPD ctr-2,HEK293 MPD ctr 2-2,TRPC4/MOR mod,TRPC4/MOR inh 2,TRPC6 inh conf,TRPC6 act conf,others
CCN(CC)CCN(C(=O)Cn1nnc(-c2ccc(C)o2)n1)C(C(=O)NC1CCCC1)c1ccc(F)cc1 (configuration not stated),30*,i,i,i,i,343%*,i,68%*,44%*,i,192%*,
NC(=O)C[n+]1cccc2ccccc21,i,i,i,i,i,nt,nt,nt,nt,nt,nt,
COc1cc2c(=O)n(CCC(=O)NCC3CCCO3)c(=O)n(CC(=O)Nc3ccc(F)cc3)c2cc1OC (configuration not stated),i,i,i,i,i,nt,nt,nt,nt,nt,nt,
COc1cc2c(cc1OC)C(C)N(C(=O)[C@@H](NC(=O)c1ccccc1)C(C)C)CC2 (some centres not stated),i,i,i,i,i,nt,nt,nt,nt,nt,nt,
COc1cc(NC(=O)c2ncn[nH]2)cc(OC)c1OC,i,i,i,i,i,nt,nt,nt,nt,nt,nt,
Cc1ccc(/C=N/NC(=O)c2nnn(-c3nonc3N)c2-c2ccc3c(c2)OCO3)s1,i,i,i,i,i,nt,nt,nt,nt,nt,nt,
CCCn1c(NC(=O)c2ccccc2)nc2ccccc21,i,i,i,i,i,nt,nt,nt,nt,nt,nt,
Cc1ccc(C(=O)N/C(=C\c2cn(C)c3ccccc23)C(=O)OCCN(C)C)cc1,i,i,i,i,-7.5*,nt,nt,nt,nt,i,i,TRPC4 sel inh 2=57%*;TRPC4 spec=-15%*;HEK293 MPD ctr 2-1=i;HEK293 MPD ctr-1=-280%*
COc1ccc(-c2csc(N(CCCN(C)C)C(=O)c3ccccc3F)n2)cc1,i,i,i,i,-6.5*,i,i,i,85%*,51%*,i,
CCOc1ccc(S(=O)(=O)Nc2ccccc2C(=O)N2CCOCC2)cc1,i,i,i,i,i,nt,nt,nt,nt,nt,nt,
COc1cc(/C=C2/CC/C(=C/c3ccc(O)c(OC)c3)C2=O)ccc1O,14*,i,i,43*,i,451%*,149%*,100%*,i,i,97%*,
CN(C)c1ccc(N=C/C=C2\N(C)c3ccccc3C2(C)C)cc1,i,i,i,i,-6.6*,i,i,-16%*,53%*,58%*,i,
Cc1cc(OC(C)C(=O)NCC2CCC(C(=O)O)CC2)c2c(C)cc(=O)oc2c1 (configuration not stated),i,i,i,i,i,nt,nt,nt,nt,nt,nt,
Oc1ccccc1Nc1nc(NCC2CCCO2)c2ccccc2n1 (configuration not stated),i,i,i,i,-15*,nt,nt,nt,nt,75%*,i,TRPC4 sel inh 2=28%*;TRPC4 spec=-22%*;HEK293 MPD ctr 2-1=i;HEK293 MPD ctr-1=-273%*
O=C(c1ccco1)N1CCN(S(=O)(=O)c2ccc(Oc3ccccc3)cc2)CC1,i,i,i,i,-13*,nt,nt,nt,nt,i,i,TRPC4 sel inh 2=i;TRPC4 spec=2.1%*;HEK293 MPD ctr 2-1=232%*;HEK293 MPD ctr-1=1.1%*
COc1cc(OC)c(C2N(c3ccc(Cl)c(Cl)c3)C(=O)C3CCCN32)cc1OC (configuration not stated),i,i,i,i,i,nt,nt,nt,nt,nt,nt,
CCN1CCN(c2ccc(S(=O)(=O)N3CCCCC3)cc2NC(=O)c2ccc([N+](=O)[O-])o2)CC1,i,i,i,i,-7.5*,-130%*,i,-30%*,54%*,i,i,
Cc1cc2nc(N3CCN(C(=O)c4cccs4)CC3)sc2cc1C,i,i,i,i,i,nt,nt,nt,nt,nt,nt,
CC(=O)C1=C(C)Nc2ncnn2C1c1ccc(Cl)cc1 (configuration not stated),i,i,i,i,i,nt,nt,nt,nt,nt,nt,
Cc1cccc(NCC(=O)N/N=C\c2c[nH]c3ccccc23)c1,i,i,i,i,-5.8*,-63%*,i,-20%*,40%*,38%*,i,
CC(=O)c1ccccc1OCC(O)CN1CCN(CCN2C(=O)c3cccc4cccc(c34)C2=O)CC1 (configuration not stated),i,i,i,i,i,nt,nt,nt,nt,nt,nt,
NCCNc1cc(N2CCCC2)ccc1[N+](=O)[O-],i,i,i,i,-6.3*,-164%*,i,-31%*,70%*,58%*,i,
O=C(O)Cc1sc(-c2ccccc2Cl)nc1-c1ccccc1,i,i,i,i,-6.2*,i,i,i,i,i,i,
